# TPT1 inhibitor – blocks Candida albicans tRNA 2'-phosphotransferase | recombinant caTPT1, FP RNA substrate dephosphorylation | inhibition, % at 5 µM | 300,000 compounds, 0.81% hits | AID 1962;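 active = inhibition above the mean of all tested compounds plus 3 SD, set per screening campaign, cut at about 24% in these data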;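 note: plate controls were DMSO alone for no effect and ferristatin control at 100 nM for full effect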
# HNF4A DNA FP – change in binding of human HNF4 alpha to DNA; P41235; HNF4a-FITC DNA binding, fluorescence polarization, 1 h; activity change, % at 10 µM; 360,000 compounds, 0.3% hits; in the data active = activity change above about 30%, passing the limit was not always enough
# Target sequence (P41235 whole entry, looked up): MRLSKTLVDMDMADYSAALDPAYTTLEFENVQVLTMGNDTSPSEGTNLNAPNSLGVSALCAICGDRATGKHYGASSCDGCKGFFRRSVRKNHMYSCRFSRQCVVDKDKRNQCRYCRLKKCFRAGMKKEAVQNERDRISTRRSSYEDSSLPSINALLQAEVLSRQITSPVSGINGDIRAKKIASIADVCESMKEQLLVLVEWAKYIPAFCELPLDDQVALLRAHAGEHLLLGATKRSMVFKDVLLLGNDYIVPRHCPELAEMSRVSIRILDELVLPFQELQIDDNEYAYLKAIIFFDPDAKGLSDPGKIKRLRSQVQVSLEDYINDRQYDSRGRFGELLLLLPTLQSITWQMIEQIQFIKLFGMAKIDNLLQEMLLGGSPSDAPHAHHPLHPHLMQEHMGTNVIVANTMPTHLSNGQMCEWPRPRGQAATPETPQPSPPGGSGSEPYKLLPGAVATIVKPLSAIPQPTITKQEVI
# CSN deneddyl inh – inhibitors of human CSN-mediated cullin deneddylation. Purified CSN, SCF-Nedd8-OG deneddylation, fluorescence polarization. inhibition, % at 12.5 µM. 360,000 compounds, 0.38% hits. AID 651999;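 active = pattern-corrected inhibition above about 35%, with an unprinted fluorescence ratio check between 0.5 and 1.5, limit read from the data, passing the limit was not always enough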;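 note: 0% = enzyme with substrate and 100% = substrate without enzyme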
#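 Test system: Human Csn5 produced in HEK293T cells | Compound: 12.5 µM single point | Times: 90 min, room temperature | Signal: Fluorescence polarization readout | Read-out basis: % inhibition of substrate cleavage by Csn5 | Controls: no-enzyme wells high, enzyme-with-substrate wells low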
# NR1D1 modulator – modulators of human Rev-erb alpha DNA binding. activity, % at 10 µM. 370,000 compounds, 0.79% hits. Rev-erbα–FITC-DNA binding, fluorescence polarization, 90 min;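 active = activity above about 14%, limit read from the data; passing the limit was not always enough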;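 note: 0% = DMSO wells with 35 nM protein and 100% = DMSO wells with 750 nM protein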
# caTPT1 confirm – confirmation of Candida albicans TPT1 inhibitors. shares compounds with TPT1 inhibitor. recombinant caTPT1, fluorescence polarization, RNase T1 coupled. inhibition, % at 5 µM. 2,400 compounds, 74% hits;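 active = inhibition above the primary screen limit, the mean inhibition of all tested compounds plus 3 SD, cut at about 25% in these data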
# RNase T1 inh – RNase T1 inhibition in TPT1 counter-screen; shares compounds with TPT1 inhibitor; inhibition, % at 5 µM; AID 2153; 2,400 compounds, 83% hits; RNase T1 cleavage, fluorescence polarization, 1536-well;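 active = inhibition above the solvent-only control well mean plus 3 SD, limit set per screening run, cut at about 23% in these data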;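 note: plate controls were DMSO wells with enzyme for no effect and wells without RNase T1 for full effect; inhibitors block cleavage so intact labeled substrate keeps polarization high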
# Active calls of the source: *; . = no result given. Most compounds without a hit are left out; they make up all but 1.7% or so of the library.
SMILES,TPT1 inhibitor,HNF4A DNA FP,CSN deneddyl inh,NR1D1 modulator,caTPT1 confirm,RNase T1 inh
COc1cccc(C(=O)Nc2ccc(C(F)(F)F)n(C)c2=O)c1,-0.4,2.7,5.3,0.8,.,.
O=C(O)CC/C(=N\Nc1ccc([N+](=O)[O-])cc1S(=O)(=O)N1CCOCC1)c1cccs1,29.0*,-1.3,9.7,3.3,40.9*,52.1*
O=C1c2ccccc2C(=O)N1c1ccc(Cl)cc1,-3.2,.,.,.,.,.
CCCCn1c(=O)[nH]c(=O)c2c(C(=O)OCC)cc(-c3cccs3)nc21,-1.1,2.4,7.9,16.1,.,.
Cc1sc2nc(COC(=O)c3ccc(N4CCCC4)c([N+](=O)[O-])c3)[nH]c(=O)c2c1C,69.3*,28.1,8.7,5.0,69.4*,78.2*
CCOC(=O)NC(=O)/C(C#N)=C/c1ccc(N(C)C)cc1,99.2*,56.4*,34.3,22.9,115.5*,124.5*
O=C(OCc1ccccc1)[C@H](Cc1ccccc1)NC(=O)[C@@H]1CC=C[C@@H]2CCN(Cc3ccccc3)C(=O)[C@@H]21,.,.,.,0.1,.,.
O=c1oc2ccccc2nc1/C=C(O)/C=C\c1ccccc1,26.9*,5.9,2.0,3.2,17.1,27.6*
O=C(Oc1coc(CSc2ncccn2)cc1=O)c1ccccc1[N+](=O)[O-],46.3*,-3.6,0.5,-2.9,6.3,9.8
COc1ccccc1N1CCN(S(=O)(=O)c2ccc3c(c2)n(C)c(=O)c(=O)n3C)CC1,.,.,.,4.9,.,.
Nn1c(SCC(=O)Nc2ccc(C(=O)O)cc2)nnc1-c1ccco1,.,.,.,-1.5,.,.
O=C1CNC(=O)/C(=C\c2ccccc2)N1,-4.1,2.7,2.3,-1.2,.,.
COc1ccc(NC(=O)c2cc3c(-c4ccc(OC)c(OC)c4)nn(C)c3s2)cc1OC,-5.0,-0.8,0.2,1.8,.,.
COCCCn1c(O)c(/C=C2\N=C(C#N)C(=Nc3ccc(C)cc3)O2)sc1=S,78.7*,110.4,19.7,3.9,79.7*,84.9*
CN(C)S(=O)(=O)c1cccc(C(=O)Nc2ccc(Cl)cn2)c1,27.4*,5.0,-0.2,4.2,8.2,8.2
Cc1cc(C(=O)N2CCN(c3ncccn3)CC2)sc1-c1ccccc1,-4.4,-0.3,8.2,0.3,.,.
N#Cc1cc(NC(=O)c2ccc(F)cc2)c(=O)n2c1[nH]c1ccccc12,28.1*,.,.,.,29.9*,38.3*
Cc1cc(-c2cccs2)c2c(N)c(C(=O)c3ccc4c(c3)OCO4)sc2n1,36.5*,32.9,15.4,-3.9,57.5*,67.3*
C[C@H]1CN(S(=O)(=O)C(C)(C)C)[C@@H](CCO)/C1=C\CCO,.,.,.,1.2,.,.
O=C(OCCN1C(=O)c2cccc3c(N4CCOCC4)ccc(c23)C1=O)c1cccc(Cl)c1,49.0*,.,.,.,62.0*,69.8*
CCOc1cc(/C=C2\C(=O)ON=C2c2ccccc2)cc(Br)c1O,39.9*,4.6,5.7,-6.9,137.5*,137.6*
Cc1ccc2c(nc3s/c(=C/c4cccs4)c(=O)n32)c1C,.,6.0,4.2,2.8,.,.
CCN1C(=S)SC(=O)C1=C1C=C(C)N(CCO)C(C)=C1,37.8*,0.1,-5.0,3.6,52.6*,62.3*
CC(C)(C)C(=O)NC(=S)NNC(=O)c1sc2ccccc2c1Cl,27.1*,-0.4,-4.3,.,0.4,1.2
Cc1c(-n2cc(C(=O)c3cc(Br)ccc3O)cc(C#N)c2=O)c(=O)n(-c2ccccc2)n1C,36.5*,17.2,15.3,1.6,24.3*,32.3*
SMILES,TPT1 inhibitor,HNF4A DNA FP,CSN deneddyl inh,NR1D1 modulator,caTPT1 confirm,RNase T1 inh
CC[n+]1c(/C=C/C=C/N(C(C)=O)c2ccccc2)sc2cc(OC)ccc21,56.1*,.,.,1.6,75.9*,81.0*
Cc1cc(/C=N/NC(=O)c2cccc([N+](=O)[O-])c2)c(C)n1-c1ccccc1,2.3,4.0,-0.9,-6.2,.,.
O=C(NN=Cc1c(O)ccc2ccccc12)c1ccc2c(c1)OCO2,.,3.2,5.8,-3.6,.,.
Nc1c(C(=O)N/N=C/c2ccccc2Cl)oc2nc(-c3ccccc3)cc(-c3ccco3)c12,71.5*,64.5,1.8,3.0,91.6*,95.5*
Cc1cc(N2CCC(C)CC2)nc2ccccc12,.,.,.,-2.2,.,.
CN(C)c1ccc(/C=C(\Cl)c2nc3ccccc3s2)cc1,72.6*,46.1*,22.7,.,84.1*,90.5*

# Bioassay records deposited in PubChem BioAssay by several laboratories.
